Hit rate of the full screen: of about 3,500 compounds, about 1,400 (40%) were called active. So high a share suggests a set chosen from earlier hits. Not all results are given here. A number with no mark means an inactive call.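 Rule for the calls: active = activation above the solvent-only control well mean plus 3 SD, averaged across control plates (cut at about 5.2% in these data); inactive = the rest.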
Experiment: GAL4-VP16 luciferase reporter activation, counter-screen for SMARCA2 (BRM) activator project, cell-based, pG5luc, luminescence, high throughput (AID 686939)
Conditions: HEK293 GAL4-VP16 pG5luc reporter, at 9.1 µM, hits give high values, scaled: DMSO wells 0%, SAHA wells 100%
Method in brief: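 Material: 293 cells carrying GAL4-VP16 plus UAS-luciferase reporter / Amount: 2,500 transfected 293 cells per well / Times: 24 h exposure, 37 °C, 5% CO2, One-Glo 15 min RT / Measured by: One-Glo luciferase luminescence / Repeats: three replicates per compound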

Compound | activation
C=CC(=O)OCCOCCOCCOCCOC(=O)C=C | 3.33%
COc1ccc(-c2cc3ncccc3cn2)cc1 | 9.76% (active)
CCN(CC)C(=O)c1sc2nc(-c3ccccc3)ccc2c1N | 11.2% (active)
Cc1c(NC(=O)CSc2cccc3cccnc23)c(=O)n(-c2ccccc2)n1C | -2.03%
O=C(NCc1ccccn1)c1cnc2sccn2c1=O | 2.95%
CN(C)C(CNC(=O)c1ccc(OCc2cn3ccccc3n2)cc1)c1ccco1 (stereo unspecified) | 3.42%
O=C(Nc1ccc2nccnc2c1)c1ccco1 | 6.58% (active)
Cc1ccnc(NC(=O)C2CCN(S(=O)(=O)c3c(C)c(C)cc(C)c3C)CC2)c1 | 1.57%
CC(C)c1ccc(NC(=S)NC2CC3C=CC2C3)cc1 (stereo unspecified) | 8.15% (active)
CN1CCN(CCCNC(=O)c2ccc(/C=C3\Oc4ccccc4N(Cc4ccc(Cl)cc4)C3=O)cc2)CC1 | 2.16%
CCC(=O)Nc1ccc2nn(-c3ccc(F)cc3)nc2c1 | 7.66% (active)
O=[N+]([O-])c1ccc2c(c1)Nc1nc3ccccc3nc1N2 | 10.8% (active)
O=C(Nc1ccc2c(c1)CCC2)c1ccc(Br)s1 | 5.57% (active)
CCNC(=S)N1CCN(c2ncccn2)CC1 | -0.27%
Cc1cc(C)c2nc(NC(=O)C3CCCO3)sc2c1 (stereo unspecified) | 7.97% (active)
CCCOc1ccc(-c2nc(N)n[nH]2)cc1 | 6.36% (active)
Cc1cc(=O)[nH]c(N/N=C/c2ccc3c(c2)OCCO3)n1 | 3.2%
Fc1ccc(CNc2nc3ccccc3n3nnnc23)cc1 | 2.47%
CC(=O)Nc1cc(-c2ccc(N3CCN(C)CC3)cc2)cn2c(-c3ccc(F)cc3)cnc12 | 1.59%
CC1CCCCC1NC(=O)CN1CCC(O)(c2ccc3c(c2)OCO3)CC1 (stereo unspecified) | 4.35%
Cn1cc(/C=C/C(=O)N2CCCC(C(=O)c3ccc(C(F)(F)F)cc3)C2)cn1 (stereo unspecified) | 0.52%
COc1ccc(OCCCC(=O)NCCc2ccccc2)cc1 | 1.27%

Compound | activation
C/C(CC(=O)NC(C)(C)C)=N\NC(=O)c1ccco1 | 1.25%
O=C(Nc1nnc(CCc2ccccc2)s1)C1CCCO1 (stereo unspecified) | 0.86%
Cc1ccc(NC(=O)c2cc3ccccc3o2)cc1 | 4.91%
CC(=O)c1sc(NC(=O)c2ccc(C)cc2)nc1C | 8.83% (active)
CCN(CC)C(=O)CSc1nnc(-c2cccc(OC)c2)o1 | 2.98%
O=C(CCCCCn1c(=S)[nH]c2ccsc2c1=O)NC1CCCCC1 | -0.19%
Cn1cccc1/C=N/NC(=O)c1ccc(OC(F)(F)C(F)F)cc1 | 3.99%
Cc1cc(-n2cnc(-c3cn(C)nc3C)n2)no1 | 2.79%
COc1cc(CN2CCC(C(N)=O)CC2)ccc1OCc1ccccc1 | 8.4% (active)
O=C1Cc2cc(S(=O)(=O)Nc3cccc(F)c3)ccc2N1 | 1.09%
COC(=O)c1ccc(NCc2cc(O)ccc2O)cc1 | 5.14% (active)
COc1ccccc1OCC(=O)O/N=C(\N)c1ccccn1 | 4.97%
CCOC(=O)C(C)n1cnc2c(nnn2-c2cccc(OC)c2)c1=O (stereo unspecified) | 4.04%
O=C(Nc1cc(=O)[nH]c2ncnn12)c1ccccc1Cl | 0.46%
Cc1noc(C)c1/C=N/Nc1ccc2ccccc2n1 | 11.4% (active)
Cc1ccc(N/C=C/C(=O)c2ccccc2)cc1C | 6.49% (active)
Cc1ccc(F)c(NC(=O)CCc2ccccc2)c1 | 5.92% (active)
O=c1c2c(nc3n1CCCCC3)sc1c(O)cccc12 | 6.75% (active)
COC(=O)Cc1nnn2c1[C@H](C)[C@H](c1ccccc1[N+](=O)[O-])OCC2 | 1.5%
O=C(Nc1cccc([N+](=O)[O-])c1)c1ccc2c(c1)OCO2 | 8.02% (active)
CC(=O)Oc1ccc(C(=O)Nc2nccs2)cc1 | 5%
O=C(OCC(=O)c1cccs1)C1=COCCO1 | 7.73% (active)

Compound | activation
COc1cccc(C(=O)Nc2cc3c(cc2Br)OCCCO3)c1 | 9.44% (active)
Cc1ccc(-c2nc3ccc(Br)cn3c2Cc2ccccc2C(F)(F)F)cc1 | 7.09% (active)
CC(C)(C)c1ccc(NC(=O)NCc2ccco2)cc1 | 0.6%
CC(C)CCNC(=O)c1ccc2c(Cl)c3c(nc2c1)CCC3 | 9.88% (active)
COCC1CCN(C(=O)C2CCC(=O)N(Cc3cccc(C(F)(F)F)c3)C2)CC1 (stereo unspecified) | 1.34%
COc1cccc(OCCOc2cccc(/C=N/n3cnnc3)c2)c1 | 6.43% (active)
Cc1ccc(-n2c(SCC(=O)N3CCC(C(=O)O)CC3)nc3ccccc3c2=O)cc1C | 4.53%
Cn1c(-c2ccc(F)cc2)cc2onc(-c3ccccc3Cl)c2c1=O | 9.37% (active)
c1ccc2cc3c(NCCN4CCOCC4)ccnc3cc2c1 | 0.84%
COc1ccc(C)cc1S(=O)(=O)N(CC(=O)Nc1cccc([N+](=O)[O-])c1)c1ccc(C)cc1 | -1.27%
CC(C)(C)NC(=O)C(CCc1ccccc1)n1c(=O)c(-c2ccccc2)nc2ccccc21 (stereo unspecified) | 0.34%
Cc1cc(C)c2nc3nc(C)cc(C)c3c(N)c2c1 | 3.96%
CC1(C(=O)NS(=O)(=O)C2CC2)CCCN(C(=O)CSc2ccccc2)C1 (stereo unspecified) | -0.05%
CN(C)S(=O)(=O)c1ccc2oc(SCC(=O)Nc3ccccc3F)nc2c1 | 13.2% (active)
CCOC(=O)c1sc2nc(CSc3ccccc3)[nH]c(=O)c2c1C | 0.23%
CCc1ccc(NC2Nc3cc(C)nn3S2)cc1 (stereo unspecified) | 6.27% (active)
Cc1ccc(O)c(CNc2nc3ccccc3n2C)c1 | 1.49%
O=C(c1cccs1)C1C(c2ccc(Br)cc2)NC(=S)NC1(O)C(F)(F)F (stereo unspecified) | 2.08%
O=C(Cn1ncc(N2CCCC2)c(Br)c1=O)c1ccc(Cl)cc1 | 5.53% (active)
CC1CCCCN1C(=S)NCc1ccccc1 (stereo unspecified) | -0.22%
Cc1cc(-c2n[nH]c(=S)n2/N=C/C(Br)=C/c2ccccc2)n[nH]1 | 4.37%
Cn1c2ccc(F)cc2c2nnc(NN)nc21 | 0.75%
